{
  "source": "paper PMC9512414",
  "about": "(International Journal of Nanomedicine, 2022)",
  "system": "lung tumor",
  "assay": "18F-FDG PET imaging of Kras metastatic lung cancer patients",
  "assay_type": "in vivo",
  "conditions": "Kras metastatic patients (Stage IV), in relation to control groups",
  "procedure,_shortened": "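Patients had 18F-FDG PET/CT at baseline before combined test treatment, after three treatment cycles (interim), and after treatment ended (late). Each patient had at least two scans. Images were reconstructed by ordered subset expectation maximization with six iterations and 12 subsets.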",
  "data": [
    {"molecule": "Daclizumab: FDA-approved drug, CD25 inhibitor (antibody, chains of the INN, looked up, V domains shown) VH: QVQLVQSGAEVKKPGSSVKVSCKASGYTFTSYRMHWVRQAPGQGLEWIGYINPSTGYTEYNQKFKDKATITADESTNTAYMELSSLRSEDTAVYYCARGGGVFDYWGQGTLVTVSS VL: DIQMTQSPSTLSASVGDRVTITCSASSSISYMHWYQQKPGKAPKLLIYTTSNLASGVPARFSGSGSGTEFTLTISSLQPDDFATYYCHQRSTYPLTFGQGTKVEVK", "values": [
      {"measurement": "tumor burden by comparative 18F-FDG PET imaging", "value": "lower tumor burden"}
    ]}
  ]
}
